Calls of active or inactive are those of the source. The rule behind the calls is not given here.
Columns and labels:
[1] = biological target: T1, 17-beta-hydroxysteroid dehydrogenase type 1 (Homo sapiens, UniProt P14061); assay: Inhibition of human placental cytosolic 17beta-HSD1 using [3H]-E1/E1 substrate and NADH after 10 mins by HPLC based radio-detection method
T1 sequence (P14061 whole entry): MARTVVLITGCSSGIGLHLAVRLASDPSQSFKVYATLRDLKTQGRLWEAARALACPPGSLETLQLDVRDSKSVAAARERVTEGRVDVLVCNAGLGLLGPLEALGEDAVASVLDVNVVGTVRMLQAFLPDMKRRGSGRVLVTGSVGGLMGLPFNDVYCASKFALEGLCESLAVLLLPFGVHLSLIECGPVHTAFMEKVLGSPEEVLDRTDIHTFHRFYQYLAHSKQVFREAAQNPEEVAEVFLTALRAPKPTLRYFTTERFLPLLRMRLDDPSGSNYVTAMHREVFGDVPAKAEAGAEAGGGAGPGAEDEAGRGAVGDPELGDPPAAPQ
Method in brief: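 Cell-free assay with the cytosolic fraction of human placenta as the 17β-HSD1 source and radiolabeled E1 as substrate, with test compound present.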

[2] = biological target: T2, Steryl-sulfatase (Homo sapiens) (UniProt P08842); assay: Inhibition of human placental microsomal STS assessed as formation of E1 at 1 uM preincubated for 30 mins followed by addition of E1S as substrate measured after 20 mins by ELISA
T2 sequence (whole entry): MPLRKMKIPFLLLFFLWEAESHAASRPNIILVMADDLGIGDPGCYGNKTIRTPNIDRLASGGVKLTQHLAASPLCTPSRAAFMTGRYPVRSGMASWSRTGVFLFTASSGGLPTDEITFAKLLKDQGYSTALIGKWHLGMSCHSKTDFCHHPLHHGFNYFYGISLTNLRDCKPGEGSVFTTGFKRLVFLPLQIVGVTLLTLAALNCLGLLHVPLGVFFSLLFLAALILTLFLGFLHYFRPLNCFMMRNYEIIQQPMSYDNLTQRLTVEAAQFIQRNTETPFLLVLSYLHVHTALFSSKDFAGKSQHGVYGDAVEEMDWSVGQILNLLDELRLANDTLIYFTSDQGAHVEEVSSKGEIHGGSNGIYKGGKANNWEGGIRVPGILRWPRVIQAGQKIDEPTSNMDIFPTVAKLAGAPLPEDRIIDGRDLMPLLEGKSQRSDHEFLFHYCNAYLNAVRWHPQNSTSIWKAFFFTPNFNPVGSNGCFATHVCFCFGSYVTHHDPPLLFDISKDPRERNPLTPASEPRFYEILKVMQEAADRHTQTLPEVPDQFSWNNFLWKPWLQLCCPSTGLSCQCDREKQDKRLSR
Method in brief: (§1)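 Human placental STS incubated with estrone sulfate (E1S) as substrate in the presence of inhibitor; estrone (E1) formed was quantified by ELISA.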

[3] = Stability of the compound in Tris-HCl buffer at pH 7.2 after 30 mins; format: physicochemical; conditions: pH 7.2, 0.5 h
Method in brief: (§2)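 Compound incubated in 20 mM Tris-HCl buffer, pH 7.2, at 37 °C for 30 min. Remaining parent compound was measured, with sulfamate cleavage to the phenolic OH product monitored.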

[4] = Selectivity factor, ratio of IC50 for human placental microsomal 17beta-HSD2 cells to IC50 for human placental cytosolic 17beta-HSD1
[5] = biological target: T3, 17-beta-hydroxysteroid dehydrogenase type 2 (Homo sapiens, UniProt P37059); assay: Inhibition of human placental microsomal 17beta-HSD2 using [3H]-E2/E2 substrate and NAD+ after 20 mins by HPLC based radio-detection method
T3 sequence (P37059 whole entry): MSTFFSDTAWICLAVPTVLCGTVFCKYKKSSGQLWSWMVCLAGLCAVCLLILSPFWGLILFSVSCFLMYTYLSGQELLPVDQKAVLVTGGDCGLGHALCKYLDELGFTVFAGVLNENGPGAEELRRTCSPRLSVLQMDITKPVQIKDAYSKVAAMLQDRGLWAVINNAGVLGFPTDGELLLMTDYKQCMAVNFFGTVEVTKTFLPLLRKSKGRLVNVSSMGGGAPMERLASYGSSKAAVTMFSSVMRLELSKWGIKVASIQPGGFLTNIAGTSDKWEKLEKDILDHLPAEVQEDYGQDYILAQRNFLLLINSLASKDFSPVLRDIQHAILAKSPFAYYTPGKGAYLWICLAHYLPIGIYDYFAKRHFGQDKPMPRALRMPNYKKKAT

Steryl-sulfatase [6] = biological target: T4, Steryl-sulfatase (Homo sapiens, UniProt P08842); assay: Inhibition of human placental microsomal STS assessed as formation of E1 preincubated for 30 mins followed by addition of E1S as substrate measured after 20 mins by ELISA; method in brief: as §1
T4 sequence (P08842 whole entry): T2 sequence (whole entry)

Steryl-sulfatase [7] = biological target: T4, Steryl-sulfatase; assay: Inhibition of STS in human T47D cells preincubated for 1 hr followed by addition of [3H]-E1S/E1S as substrate measured after 24 hrs by HPLC based radio-detection method; format: cell-based
[8] = biological target: T1, 17-beta-hydroxysteroid dehydrogenase type 1; assay: Inhibition of 17beta-HSD1 in human T47D cells preincubated for 1 hr followed by addition of [3H]-E1/E1 as substrate measured after 30 mins by HPLC based radio-detection method; format: cell-based
Steryl-sulfatase [9] = biological target: T4, Steryl-sulfatase; assay: Irreversible inhibition of STS in human T47D cells preincubated for 2 hrs followed by compound washout and addition of [3H]-E1S/E1S as substrate measured after 24 hrs by HPLC based radio-detection method; format: cell-based
T47D [10] = assay: Antiproliferative activity against E1S/E1-stimulated human T47D cells assessed as reduction in cell viability measured after 7 days after MTT assay; format: functional, cell-based
[11] = biological target: T2, Steryl-sulfatase (Homo sapiens); assay: Inhibition of STS in human T47D cells at 1 uM preincubated for 1 hr followed by addition of [3H]-E1S/E1S as substrate measured after 24 hrs by HPLC based radio-detection method; format: cell-based
[12] = biological target: T2, Steryl-sulfatase (Homo sapiens); assay: Irreversible inhibition of STS in human T47D cells at 1 uM preincubated for 2 hrs followed by compound washout and addition of [3H]-E1S/E1S as substrate measured after 24 hrs by HPLC based radio-detection method; format: cell-based
T47D [13] = assay: Antiproliferative activity against E1S/E1-stimulated human T47D cells assessed as cell viability at 50 to 200 nM measured after 7 days after MTT assay relative to control; format: functional
[14] = biological target: T2, Steryl-sulfatase (Homo sapiens); assay: Inhibition of STS in human T47D cells assessed as [3H]-E1S level at 200 nM after 48 hrs by HPLC based radio-detection method; format: cell-based; set-up: scale not given: the % may be the effect or the level left
[15] = biological target: T5, 17-beta-hydroxysteroid dehydrogenase type 1 (Homo sapiens) (UniProt P14061); assay: Inhibition of 17beta-HSD1 in human T47D cells assessed as [3H]-E1 level at 200 nM after 48 hrs by HPLC based radio-detection method (reference value: 0.9%); format: cell-based; set-up: scale not given: the % may be the effect or the level left
T5 sequence (whole entry): T1 sequence (P14061 whole entry)

[16] = biological target: T5, 17-beta-hydroxysteroid dehydrogenase type 1 (Homo sapiens); assay: Inhibition of 17beta-HSD1 in human T47D cells assessed as [3H]-E2 level at 200 nM after 48 hrs by HPLC based radio-detection method (reference value: 95.2%); format: cell-based; set-up: scale not given: the % may be the effect or the level left
[17] = Drug degradation in Tris-HCl buffer assessed as formation of metabolite containing phenolic OH-group by measuring remaining parent compound levels at pH 7.2 after 30 mins; method in brief: as §2
[18] = biological target: T2, Steryl-sulfatase (Homo sapiens); assay: Inhibition of STS in human T47D cells assessed as [3H]-E1S level at 400 nM after 48 hrs by HPLC based radio-detection method (reference value: 3.9%); format: cell-based; set-up: scale not given: the % may be the effect or the level left
[19] = biological target: T5, 17-beta-hydroxysteroid dehydrogenase type 1 (Homo sapiens); assay: Inhibition of 17beta-HSD1 in human T47D cells assessed as [3H]-E1 level at 400 nM after 48 hrs by HPLC based radio-detection method (reference value: 0.9%); format: cell-based; set-up: scale not given: the % may be the effect or the level left
[20] = biological target: T5, 17-beta-hydroxysteroid dehydrogenase type 1 (Homo sapiens); assay: Inhibition of 17beta-HSD1 in human T47D cells assessed as [3H]-E2 level at 400 nM after 48 hrs by HPLC based radio-detection method (reference value: 95.2%); format: cell-based; set-up: scale not given: the % may be the effect or the level left
T47D [21] = assay: Cytotoxicity against human T47D cells assessed as reduction in cell viability at 400 nM after 7 days by MTT assay; format: cell-based; conditions: 168 h, 0.4 µM
HEK293 = assay: Cytotoxicity against HEK293 cells assessed as reduction in cell viability at 0.1 to 1 uM after 48 hrs by MTT assay; format: cell-based; conditions: human, hek293, 48 h
T47D [22] = assay: Antiproliferative activity against E2-stimulated human T47D cells assessed as reduction in cell viability at 400 nM measured after 7 days after MTT assay; format: functional, cell-based
[23] = biological target: T5, 17-beta-hydroxysteroid dehydrogenase type 1 (Homo sapiens); assay: Irreversible inhibition of 17beta-HSD1 in human T47D cells at 50 nM preincubated for 2 hrs followed by compound washout and addition of […] as substrate measured after 24 hrs by HPLC based radio-detection method; format: cell-based

Structure (SMILES)	IC50 [1] [nM]	inhibition [2] [%]	Stability [3]	Ratio IC50 [4]	IC50 [5] [nM]	IC50 (Steryl-sulfatase [6]) [nM]	IC50 (Steryl-sulfatase [7]) [nM]	IC50 [8] [nM]	IC50 (Steryl-sulfatase [9]) [nM]	Activity (T47D [10])	other results
NS(=O)(=O)Oc1ccc(-c2ccc(C(=O)c3c(F)ccc(O)c3F)s2)cc1	3.4	< 10	Stable	8.2	28						
Cc1cc(-c2ccc(C(=O)c3c(F)ccc(O)c3F)s2)ccc1OS(N)(=O)=O	32.4		Stable	1	31.2	221					
NS(=O)(=O)Oc1cccc(-c2ccc(C(=O)c3c(F)ccc(O)c3F)s2)c1F	7.1		Stable	2.5	17.4	123					
NS(=O)(=O)Oc1ccc(-c2ccc(C(=O)c3c(F)ccc(O)c3F)s2)c(Cl)c1	10.2		Stable	1.9	19.1	19.4	3.4	60.9	3.9	Dose-dependent effect	
O=C(c1ccc(-c2ccc(O)cc2)s1)c1c(F)ccc(O)c1F	3.1	< 10		23.1				7.9			inhibition [11]: < 5%; inhibition [12]: < 5%; Activity (T47D [13]): 150%; Activity [14]: 3.5%; Activity [15]: 88.4%; Activity [16]: 7.9%
NS(=O)(=O)Oc1ccc(-c2ccc(C(=O)c3c(F)ccc(O)c3F)s2)c(F)c1	12.2		Stable	1.8	22.2	19.5	2.1	42.1	3.1	Dose-dependent effect	
NS(=O)(=O)Oc1ccc(-c2ccc(C(=O)c3c(F)ccc(O)c3F)s2)c(F)c1Cl	1.4			13.2	18.4	244					Stability [17]: 22%
NS(=O)(=O)Oc1cccc(-c2ccc(C(=O)c3c(F)ccc(O)c3F)s2)c1	2.2	< 10	Stable	14.2	31.3						
NS(=O)(=O)Oc1ccccc1-c1ccc(C(=O)c2c(F)ccc(O)c2F)s1	22.5	< 10	Stable	0.2	4.1						
Cc1cc(OS(N)(=O)=O)ccc1-c1ccc(C(=O)c2c(F)ccc(O)c2F)s1	43.5		Stable	0.9	40	35					
NS(=O)(=O)Oc1ccc(-c2ccc(C(=O)c3c(F)ccc(O)c3F)s2)c(F)c1F	2.7			8.6	23.2	105					Stability [17]: 28%
NS(=O)(=O)Oc1ccc(-c2ccc(C(=O)c3c(F)ccc(O)c3F)s2)cc1F	2.5		Stable	5.5	13.7	81.8	5.1	20	5.7	Dose-dependent effect	
NS(=O)(=O)Oc1ccc(-c2ccc(C(=O)c3c(F)ccc(O)c3F)s2)cc1Cl	1.1		Stable	33	36.1	143	15.6	22.2	16.4	Dose-dependent effect	Activity [18]: 50%; Activity [19]: 48.9%; Activity [20]: 1.1%; Activity (T47D [21]): Non-Toxic; Activity (HEK293): Non-Toxic; Activity (T47D [22]): inactive; inhibition [23]: inactive

From ChEMBL document CHEMBL4049440, “First Dual Inhibitors of Steroid Sulfatase (STS) and 17β-Hydroxysteroid Dehydrogenase Type 1 (17β-HSD1): Designed Multiple Ligands as Novel Potential Therapeutics for Estrogen-Dependent Diseases” (J Med Chem, 2017)
